From ChEMBL document CHEMBL1122629, “Potent and selective antagonists of the antidiuretic responses to arginine-vasopressin based on modifications of [1-(beta-mercapto-beta,beta-pentamethylenepropionic acid),2-D-isoleucine,4- valine]arginine-vasopressin at position 4” (J Med Chem, 1984)

What was measured:
Rattus norvegicus [1] = organism: Rattus norvegicus; assay: In vitro anti-oxytocic activity on isolated rat uteri in absence of Mg2+. pA2 value is negative logarithm of effective dose (ED); assay type: functional; conditions: read-out: pA2 (converted)
In short: (§1)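 Isolated rat uterus, with USP posterior pituitary reference standard as agonist. Antagonism expressed as pA2.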

Rattus norvegicus [2] = organism: Rattus norvegicus; assay: Anti-oxytocic activity on isolated rat uterus in presence of 0.5 mM of Mg2+. pA2 value is negative logarithm of effective dose (ED); assay type: functional; conditions: read-out: pA2 (converted); in short: as §1
Rattus norvegicus [3] = organism: Rattus norvegicus; assay: Antidiuretic activity in rats and pA2 value is negative logarithm of effective dose (ED); assay type: functional, organism-based; conditions: Urine, read-out: pA2 (converted)
In short: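 Antidiuretic assay in rats under ethanol anaesthesia against the USP posterior pituitary reference standard. Standard given 20 min after antagonist, or 10 min for analogues lacking agonism. Each peptide given at a high and a low dose. ED is the dose (nmol/kg) that cuts the response to 2x units of agonist to the response to 1x unit given before antagonist. […] Means ± SE, n assays.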

Rattus norvegicus [4] = organism: Rattus norvegicus; assay: Anti-oxytocic activity in rat uterus pA2 value is negative logarithm of effective dose (ED); assay type: functional, organism-based; conditions: read-out: pA2 (converted)
Rattus norvegicus [5] = assay: Compound was evaluated in vivo for anti-vasopressor activity in rats and pA2 value is negative logarithm of effective dose (ED); assay type: functional, organism-based; conditions: read-out: pA2 (converted)
In short: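 Intravenous vasopressor assay in phenoxybenzamine-treated rats under urethane anaesthesia, agonist USP posterior pituitary reference standard. ED is the dose (nmol/kg) that reduces the response to 2x units of agonist to that of 1x unit given before antagonist. […] Means ± SE, number of assays given.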

Rattus norvegicus [6] = organism: Rattus norvegicus; assay: Anti-oxytocic activity on isolated rat uterus in absence of Mg2+. pA2 value is negative logarithm of effective dose (ED); assay type: functional; conditions: read-out: pA2 (converted); in short: as §1
Rattus norvegicus [7] = assay: Compound was evaluated in vivo for anti-oxytocic activity in rat uterus. pA2 value is negative logarithm of effective dose (ED); assay type: functional, organism-based; conditions: read-out: pA2 (converted)
In short: (§2)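 Rat uterus in situ, with synthetic oxytocin as agonist. ED is the dose (nmol/kg) that lowers the response to 2x units of agonist to that of 1x unit given before antagonist.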

Rattus norvegicus [8] = assay: Evaluated in vivo for logarithm effective dose (ED); assay type: functional, organism-based
Rattus norvegicus [9] = assay: Compound was evaluated in vivo for anti-oxytocic activity in rat uteri. pA2 value is negative logarithm of effective dose (ED); assay type: functional, organism-based; conditions: read-out: pA2 (converted); in short: as §2

Compound: CC[C@@H]1NC(=O)[C@H](Cc2ccccc2)NC(=O)[C@@H]([C@H](C)CC)NC(=O)CC2(CCCCC2)SSC[C@@H](C(=O)N2CCC[C@H]2C(=O)N[C@@H](CCCN=C(N)N)C(=O)NCC(N)=O)NC(=O)[C@H](CC(N)=O)NC1=O
- Kb (Rattus norvegicus [1]): 0.0324 µM
- Kb (Rattus norvegicus [2]): 0.0933 µM
- Kb (Rattus norvegicus [3]): 0.00603 µM
- Kb (Rattus norvegicus [4]): 0.224 µM
- Kb (Rattus norvegicus [5]): 0.186 µM

Compound: CC[C@@H](C)[C@H]1NC(=O)CC2(CCCCC2)SSC[C@@H](C(=O)N2CCC[C@H]2C(=O)N[C@@H](CCCN=C(N)N)C(=O)NCC(N)=O)NC(=O)[C@H](CC(N)=O)NC(=O)[C@H]([C@@H](C)O)NC(=O)[C@H](Cc2ccccc2)NC1=O
- Kb (Rattus norvegicus [6]): 0.00794 µM
- Kb (Rattus norvegicus [2]): 0.0204 µM
- Kb (Rattus norvegicus [3]): 0.0123 µM
- Kb (Rattus norvegicus [7]): 0.135 µM
- in vivo pA2 effective dose (as concentration) (Rattus norvegicus [8]): 148 nM

Compound: CC[C@@H](C)[C@H]1NC(=O)CC2(CCCCC2)SSC[C@@H](C(=O)N2CCC[C@H]2C(=O)N[C@@H](CCCN=C(N)N)C(=O)NCC(N)=O)NC(=O)[C@H](CC(N)=O)NC(=O)[C@H]([C@@H](C)CC)NC(=O)[C@H](Cc2ccccc2)NC1=O
- Kb (Rattus norvegicus [6]): 0.0339 µM
- Kb (Rattus norvegicus [2]): 0.0151 µM
- Kb (Rattus norvegicus [3]): 0.00912 µM
- Kb (Rattus norvegicus [9]): 0.126 µM
- Kb (Rattus norvegicus [5]): 0.38 µM
